Consider twelve molecules from ChEMBL document CHEMBL1134558, “Discovery of estrogen sulfotransferase inhibitors from a purine library screen” (J Med Chem, 2001).

In general, IC50 refers to the midpoint of a concentration-inhibition curve.

This assay concerns the target T1, Sulfotransferase 1E1 (Mus musculus, UniProt P49891).
T1 sequence (P49891 whole entry): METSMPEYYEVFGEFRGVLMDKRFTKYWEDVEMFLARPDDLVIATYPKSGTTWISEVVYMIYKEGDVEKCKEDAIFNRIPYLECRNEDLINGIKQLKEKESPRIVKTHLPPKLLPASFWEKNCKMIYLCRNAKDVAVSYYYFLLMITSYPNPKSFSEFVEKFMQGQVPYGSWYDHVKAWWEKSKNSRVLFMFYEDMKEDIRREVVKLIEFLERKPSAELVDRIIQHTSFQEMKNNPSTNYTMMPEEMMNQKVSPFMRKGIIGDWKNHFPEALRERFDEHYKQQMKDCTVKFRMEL
Put plainly: Inhibition of estrogen sulfotransferase (EST) in TLC radiolabel transfer assay. The procedure, abridged: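 Murine EST expressed and purified as an N-terminal GST fusion. Transfer of ³⁵S-sulfate from ³⁵S-PAPS to estrone acceptor; extent of reaction measured by TLC separation and phosphorimaging. IC50 values taken from this radiolabel transfer assay. In the screen each compound was tested at 100 μM, with >70% inhibition scored as a hit.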

In turn, `Cn1cnc2c(N(CCO)CCNCCO)nc(NCC(N)=O)nc21` displayed a half-maximal inhibitory concentration (IC50) of 100 µM.
The same measure for `COc1ccc(CNc2nc(N3CCCCCC3)nc3c2ncn3C(C)C)cc1`: 0.5 µM; for `COc1ccc(CNc2nc(N3CCN(C)CC3)nc3c2ncn3C(C)C)cc1`: 80 µM; for `Cn1cnc2c(NCc3ccccc3N)nc(NCC(N)=O)nc21`: 30 µM.
The same measure for `CC(O)CNc1nc(NCC(N)=O)nc2c1ncn2C` (configuration not stated): 60 µM; for `COc1ccc(CNc2nc(N[C@H](CO)CC(C)C)nc3c2ncn3C(C)C)cc1`: 60 µM; for `Cn1cnc2c(NCc3ccc(Cl)cc3)nc(NCC(N)=O)nc21`: 35 µM.
Molecule `O=[N+]([O-])c1ccc(CNc2nc(NCC3CCCCC3)c3ncn(CCO)c3n2)cc1` returned an IC50 of over 200 µM.
The same measure for `CC(C)n1cnc2c(NCc3ccc(N)cc3)nc(NCCCCC(=O)C3CSC(=O)N3)nc21` (configuration not stated): 72 µM.
With `COc1ccc(CNc2nc(NCc3ccccc3)nc3c2ncn3CCO)cc1` the figure was 30 µM.
In turn, `Cn1cnc2c(N(CCO)CCO)nc(NCC(N)=O)nc21` yielded a 50% inhibitory concentration (IC50) of over 200 µM.
In turn, `Cn1cnc2c(NCc3cc(Cl)cc(Cl)c3)nc(NCC(N)=O)nc21` registered an IC50 of 60 µM.
